Data from paper PMC7897483 (Nucleic Acids Research, 2021).
One block for each molecule: values may come before it.

How the values were obtained:
[1] = target: hnRNP A18 RNA Recognition Motif (RRM) (Homo sapiens, UniProt Q14011); assay: NMR 1H,15N-HSQC chemical shift perturbation; type: binding; settings: 15N-labeled hnRNP A18 RRM
Procedure, shortened: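 Construct: human hnRNP A18 RRM (residues 1–92), expressed in E. coli BL21(DE3) as a His6-GB1 fusion in M9 medium with 15N-ammonium chloride, induced with 1 mM IPTG for 16 h at 18°C. Purified by denaturing Ni affinity with on-column refolding, then TEV cleavage.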

[2] = tested on: pancreatic cancer MiaPaca cells; assay: Cell viability; type: cell-based, human; settings: 24 h, increasing concentrations
Procedure, shortened: (§1)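 Cells plated at 10 000 per well and exposed to increasing concentrations of test compound for 24 h. HMEC were cultured per supplier guidance. Viability was read with the ApoTox-Glo viability reagent by fluorescence at 400 nm Ex/505 nm Em. Three replicates; error bars are standard deviation.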

hnRNP A18 = target: T1, hnRNP A18 (Homo sapiens, UniProt Q14011); assay: Cellular thermal shift assay; type: cell-based; settings: read-out: EC50, hnRNP A18 protection from melting; LOX-IM-VI cells over expressing GFP-hnRNP A18; 3 h; 57°C
T1 sequence (Q14011 1-172): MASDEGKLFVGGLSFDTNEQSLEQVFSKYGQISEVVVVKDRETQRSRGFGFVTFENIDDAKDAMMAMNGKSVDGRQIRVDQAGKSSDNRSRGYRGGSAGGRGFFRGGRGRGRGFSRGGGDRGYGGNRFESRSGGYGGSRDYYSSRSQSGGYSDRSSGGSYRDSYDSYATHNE

[3] = tested on: colorectal carcinoma RKO cells; assay: Cell viability; type: cell-based, human; settings: 24 h, increasing concentrations
Procedure, shortened: as §1

His-hnRNP A18 [4] = target: T2, His-hnRNP A18 (Homo sapiens, UniProt Q14011); assay: RNA band shift; type: binding; settings: biotinylated hnRNP A18 RNA consensus motif 1
T2 sequence (Q14011 1-172): T1 sequence (Q14011 1-172)
Procedure, shortened: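 Recombinant full-length human His-hnRNP A18 was expressed in bacteria grown at 30°C. Protein (1 μg) was preincubated 10 min with or without increasing concentrations of test compound. Biotinylated hnRNP A18 motif 1 RNA (51 nt) was then added for 10 min at room temperature. Complexes were resolved on native polyacrylamide gels, transferred to nylon and detected by chemiluminescence with streptavidin-HRP.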

[5] = tested on: normal human mammary epithelial HMEC cells; assay: Cell viability; type: cell-based; settings: 24 h
Procedure, shortened: as §1

Glioblastoma D54 cells = assay: Cell viability; type: cell-based, human; settings: D54, 24 h, increasing concentrations
Procedure, shortened: as §1

[6] = Parallel Artificial Membrane Permeability Assay; type: in vitro ADME; settings: pH 5.0 and 6.8, room temperature, ∼4 h; data not shown
Procedure, shortened: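 Test compounds were made up as 10 mM DMSO stocks and filtered (0.2 μm). The assay used stirred PAMPA plates with GIT-0 lipid and an acceptor sink buffer. After permeation, UV spectra from 245 to 498 nm gave relative compound concentrations in the donor and acceptor compartments, from which effective permeability was derived.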

GST-hnRNP A18 = target: T3, GST-hnRNP A18 (UniProt Q14011 1-172); assay: fluorescence anisotropy
T3 sequence: T1 sequence (Q14011 1-172)

His-hnRNP A18 [7] = target: T4, His-hnRNP A18 (human, UniProt Q14011 1-172); assay: EMSA
T4 sequence: T1 sequence (Q14011 1-172)

EC50 (hnRNP A18): 23.8 µM | hnRNP A18 RNA binding activity / specificity by RNA band shift (His-hnRNP A18 [4]): specifically bound hnRNP A18 | effective permeability (Pe) [6]: > 2e-05 cm/s
Molecule: Cc1sc(NC(=O)c2ccccc2)nc1OC(=O)c1ccccc1 [VITAS STK508411]
chemical shift perturbations of hnRNP A18 RRM (qualitative) [1]: Chemical shift perturbations were observed | cell viability (relative efficacy) [2]: least effective | cell viability (relative efficacy) [3]: least effective | toxicity to normal cells [5]: 20–40% | cell viability (relative efficacy) (Glioblastoma D54 cells): least effective

B1: hnRNP A18 motif 1 Fl (ssRNA)
RNA: GCAGAUCCAGGGUGGGAUUUUCUUGAGGAAGUUACAAAUAAGCUUGUUACA
binding result (GST-hnRNP A18): binds

B2: hnRNP A18 motif 1 Biotin (ssRNA)
RNA: B1 RNA
binding result (His-hnRNP A18 [7]): binds
